Assays:
BaF3 = experiment: Antiproliferative activity against mouse BAF3 cell line transformed with TEL-FGFR3 construct after 48 hrs by luciferase bioluminescent assay; type: functional, cell-based; settings: BaF3, 48 h
Summary of the method: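 IL-3-independent BaF3 or BaF3 Tel-TK cells were grown in RPMI-1640 with 10% FBS and seeded at 4250 cells/well in 384-well plates. Compound serially diluted in DMSO was pin-transferred, followed by 48 h at 37 °C, 5% CO2. Viability was read by Bright-Glo luciferase luminescence.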

Cytochrome P450 1A2 = target: T1, Cytochrome P450 1A2 (Homo sapiens, UniProt P05177); experiment: Inhibition of CYP1A2 using CEC as substrate; type: ADME
T1 sequence (P05177 whole entry): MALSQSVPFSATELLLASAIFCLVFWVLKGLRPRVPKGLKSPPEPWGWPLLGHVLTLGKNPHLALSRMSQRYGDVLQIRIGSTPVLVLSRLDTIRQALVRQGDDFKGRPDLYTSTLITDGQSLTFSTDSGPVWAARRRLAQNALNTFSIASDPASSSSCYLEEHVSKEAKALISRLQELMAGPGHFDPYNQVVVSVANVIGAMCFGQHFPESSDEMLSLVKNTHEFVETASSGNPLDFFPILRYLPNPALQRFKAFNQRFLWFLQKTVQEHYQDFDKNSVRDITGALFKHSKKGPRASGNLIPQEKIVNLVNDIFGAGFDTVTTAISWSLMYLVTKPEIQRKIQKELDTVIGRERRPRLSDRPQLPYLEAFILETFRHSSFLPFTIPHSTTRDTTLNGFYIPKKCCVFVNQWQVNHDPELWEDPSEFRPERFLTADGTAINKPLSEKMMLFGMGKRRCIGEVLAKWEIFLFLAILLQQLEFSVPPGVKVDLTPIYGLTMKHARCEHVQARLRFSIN
Summary of the method: (§1)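 Human CYP450 inhibition was measured with isoform-specific fluorogenic probe substrates: CEC for 1A2 and 2C19, MFC for 2C9, AMMC for 2D6. Incubation was at 37 °C with an NADPH-regenerating system in 384-well format. Metabolite was quantified by fluorescence, and IC50 was obtained by curve fitting.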

Cytochrome P450 3A4 [1] = target: T2, Cytochrome P450 3A4 (Homo sapiens, UniProt P08684); experiment: Inhibition of CYP3A4 using DBF as substrate
T2 sequence (P08684 whole entry): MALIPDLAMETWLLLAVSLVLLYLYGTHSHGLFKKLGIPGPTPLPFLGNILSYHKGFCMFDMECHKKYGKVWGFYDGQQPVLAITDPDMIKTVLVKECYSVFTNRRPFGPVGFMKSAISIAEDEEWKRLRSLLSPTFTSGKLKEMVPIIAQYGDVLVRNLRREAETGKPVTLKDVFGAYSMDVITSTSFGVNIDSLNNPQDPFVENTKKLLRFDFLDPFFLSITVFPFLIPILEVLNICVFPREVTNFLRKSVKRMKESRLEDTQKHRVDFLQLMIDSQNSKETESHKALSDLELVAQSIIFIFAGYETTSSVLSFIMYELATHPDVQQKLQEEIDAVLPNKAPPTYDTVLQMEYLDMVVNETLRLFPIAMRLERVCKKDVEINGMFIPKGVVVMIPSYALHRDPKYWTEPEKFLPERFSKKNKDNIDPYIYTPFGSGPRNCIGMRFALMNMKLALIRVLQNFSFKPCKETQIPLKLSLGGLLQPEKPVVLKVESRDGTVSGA

Cytochrome P450 2D6 = Cytochrome P450 2D6 (Homo sapiens, UniProt P10635); experiment: Inhibition of CYP2D6 using AMMC as substrate; type: ADME; summary of the method: as §1
Sequence of Cytochrome P450 2D6 (P10635 whole entry): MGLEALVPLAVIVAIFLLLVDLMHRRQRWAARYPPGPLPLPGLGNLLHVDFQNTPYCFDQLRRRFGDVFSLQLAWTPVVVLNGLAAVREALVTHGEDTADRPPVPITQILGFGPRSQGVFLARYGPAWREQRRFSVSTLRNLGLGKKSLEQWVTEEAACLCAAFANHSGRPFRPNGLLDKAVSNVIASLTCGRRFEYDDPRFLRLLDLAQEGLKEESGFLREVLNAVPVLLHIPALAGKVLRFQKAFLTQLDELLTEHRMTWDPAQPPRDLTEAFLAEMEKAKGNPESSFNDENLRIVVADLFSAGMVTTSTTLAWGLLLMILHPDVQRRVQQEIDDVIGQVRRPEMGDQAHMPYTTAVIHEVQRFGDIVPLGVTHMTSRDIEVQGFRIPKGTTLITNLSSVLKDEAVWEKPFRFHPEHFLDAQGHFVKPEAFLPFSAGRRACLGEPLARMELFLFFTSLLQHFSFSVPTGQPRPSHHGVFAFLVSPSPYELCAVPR

Cytochrome P450 2C9 = Cytochrome P450 2C9 (Homo sapiens, UniProt P11712); experiment: Inhibition of CYP2C9 using MFC as substrate; type: ADME; summary of the method: as §1
Sequence of Cytochrome P450 2C9 (P11712 whole entry): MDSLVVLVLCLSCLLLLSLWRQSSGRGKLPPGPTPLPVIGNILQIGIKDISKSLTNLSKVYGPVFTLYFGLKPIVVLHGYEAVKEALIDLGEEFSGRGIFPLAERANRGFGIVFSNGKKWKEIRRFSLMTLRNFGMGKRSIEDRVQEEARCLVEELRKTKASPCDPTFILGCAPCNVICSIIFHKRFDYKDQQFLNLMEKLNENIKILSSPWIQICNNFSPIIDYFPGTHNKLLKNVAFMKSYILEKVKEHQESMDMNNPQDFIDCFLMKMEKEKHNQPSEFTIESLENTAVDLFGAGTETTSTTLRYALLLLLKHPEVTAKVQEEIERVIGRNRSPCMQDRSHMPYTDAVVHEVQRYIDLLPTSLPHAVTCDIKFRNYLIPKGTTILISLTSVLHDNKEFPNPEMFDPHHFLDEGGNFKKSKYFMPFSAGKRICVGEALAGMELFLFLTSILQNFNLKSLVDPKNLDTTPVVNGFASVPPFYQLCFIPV

Cytochrome P450 2C19 = Cytochrome P450 2C19 (Homo sapiens, UniProt P33261); experiment: Inhibition of CYP2C19 using CEC as substrate; type: ADME; summary of the method: as §1
Sequence of Cytochrome P450 2C19 (P33261 whole entry): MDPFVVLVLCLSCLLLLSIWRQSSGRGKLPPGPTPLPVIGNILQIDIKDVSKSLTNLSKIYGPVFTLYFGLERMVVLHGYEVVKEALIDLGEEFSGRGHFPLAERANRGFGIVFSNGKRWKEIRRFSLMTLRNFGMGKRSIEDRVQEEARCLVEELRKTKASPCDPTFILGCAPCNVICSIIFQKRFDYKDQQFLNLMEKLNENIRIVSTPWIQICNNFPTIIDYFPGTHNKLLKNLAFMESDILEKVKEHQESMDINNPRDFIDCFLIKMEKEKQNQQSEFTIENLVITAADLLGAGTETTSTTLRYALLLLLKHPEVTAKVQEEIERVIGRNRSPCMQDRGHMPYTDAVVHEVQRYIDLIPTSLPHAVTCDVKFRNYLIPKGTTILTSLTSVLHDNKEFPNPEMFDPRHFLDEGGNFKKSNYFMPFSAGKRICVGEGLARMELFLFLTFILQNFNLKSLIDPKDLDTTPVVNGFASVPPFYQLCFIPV

Cytochrome P450 3A4 [2] = target: T2, Cytochrome P450 3A4; experiment: Inhibition of CYP3A4 using BFC as substrate

## CCN(C(=O)Nc1cc(OC)cc(OC)c1Cl)c1cc(Nc2ccc(N3CCN(C)CC3)cc2)ncn1
BaF3
  IC50: 0.75 µM

## COc1cc(NC(=O)N(C)c2cc(Nc3ccc(N4CCN(C)CC4)cc3)ncn2)cc(OC)c1
BaF3
  IC50: 1.51 µM

## COc1cc(NC(=O)N(C)c2cc(Nc3ccc(N4CCN(C)CC4)cc3)ncn2)c(Cl)c(OC)c1
BaF3
  IC50: 0.635 µM

## COc1cc(NC(=O)Nc2cc(Nc3ccc(N4CCN(C)CC4)cc3)ncn2)c(Cl)c(OC)c1
BaF3
  IC50: 0.832 µM

## COc1ccc(Cl)c(NC(=O)Nc2cc(Nc3ccc(N4CCN(C)CC4)cc3)ncn2)c1
BaF3
  IC50: 2.22 µM

## COc1ccc(Cl)c(NC(=O)Nc2cc(Nc3ccc(N4CCN(C)CC4)cc3)ncn2)c1Cl
BaF3
  IC50: 0.126 µM

## COc1ccc(Cl)c(NC(=O)N(C)c2cc(Nc3ccc(N4CCN(C)CC4)cc3)ncn2)c1Cl
BaF3
  IC50: 0.118 µM

## COc1cc(OC)c(Cl)c(NC(=O)N(C)c2cc(Nc3cccc(N4CCN(C)CC4)c3)ncn2)c1Cl
Cytochrome P450 1A2
  IC50: > 10 µM
Cytochrome P450 3A4 [1]
  IC50: > 10 µM
Cytochrome P450 2D6
  IC50: > 10 µM
Cytochrome P450 2C9
  IC50: 1.7 µM
Cytochrome P450 2C19
  IC50: 0.9 µM
Cytochrome P450 3A4 [2]
  IC50: 1.1 µM
BaF3
  IC50: 0.002 µM

## COc1cc(OC)c(Cl)c(NC(=O)N(C)c2cc(Nc3ccc(OCCN4CCCC4)cc3)ncn2)c1Cl
Cytochrome P450 1A2
  IC50: > 10 µM
Cytochrome P450 3A4 [1]
  IC50: 2.5 µM
Cytochrome P450 2D6
  IC50: > 10 µM
Cytochrome P450 2C9
  IC50: > 10 µM
Cytochrome P450 2C19
  IC50: > 10 µM
Cytochrome P450 3A4 [2]
  IC50: > 10 µM
BaF3
  IC50: 0.028 µM

## COc1cc(OC)c(Cl)c(NC(=O)N(C)c2cc(Nc3ccc(CCCN(C)C)cc3)ncn2)c1Cl
Cytochrome P450 1A2
  IC50: > 10 µM
Cytochrome P450 3A4 [1]
  IC50: > 10 µM
Cytochrome P450 2D6
  IC50: > 10 µM
Cytochrome P450 2C9
  IC50: > 10 µM
Cytochrome P450 2C19
  IC50: 3.6 µM
Cytochrome P450 3A4 [2]
  IC50: 1 µM
BaF3
  IC50: 0.027 µM

## CCN1CCC(c2ccc(Nc3cc(N(C)C(=O)Nc4c(Cl)c(OC)cc(OC)c4Cl)ncn3)cc2)CC1
Cytochrome P450 1A2
  IC50: > 10 µM
Cytochrome P450 3A4 [1]
  IC50: 6 µM
Cytochrome P450 2D6
  IC50: > 10 µM
Cytochrome P450 2C9
  IC50: 4 µM
Cytochrome P450 2C19
  IC50: 1.1 µM
Cytochrome P450 3A4 [2]
  IC50: 1.2 µM
BaF3
  IC50: 0.014 µM

## COc1cc(OC)c(Cl)c(NC(=O)N(C)c2cc(Nc3cccc(CN4CCN(C)CC4)c3)ncn2)c1Cl
Cytochrome P450 1A2
  IC50: 7 µM
Cytochrome P450 3A4 [1]
  IC50: > 10 µM
Cytochrome P450 2D6
  IC50: > 10 µM
Cytochrome P450 2C9
  IC50: > 10 µM
Cytochrome P450 2C19
  IC50: 0.3 µM
Cytochrome P450 3A4 [2]
  IC50: 0.5 µM
BaF3
  IC50: 0.014 µM

## COc1cc(OC)c(Cl)c(NC(=O)N(C)c2cc(Nc3cccc(CN(C)C)c3)ncn2)c1Cl
Cytochrome P450 1A2
  IC50: > 10 µM
Cytochrome P450 2D6
  IC50: > 10 µM
Cytochrome P450 2C9
  IC50: > 10 µM
Cytochrome P450 2C19
  IC50: 1.4 µM
BaF3
  IC50: 0.011 µM

Source: ChEMBL document CHEMBL1833940, “Discovery of 3-(2,6-dichloro-3,5-dimethoxy-phenyl)-1-{6-[4-(4-ethyl-piperazin-1-yl)-phenylamino]-pyrimidin-4-yl}-1-methyl-urea (NVP-BGJ398), a potent and selective inhibitor of the fibroblast growth factor receptor family of receptor tyrosine kinase” (J Med Chem, 2011)
